Activity calls are given as the source filed them. The calls are words filed in the database; no cut-off is given here.
What was measured:
[1] = (§1) Inhibition of HIV-1 nucleocapsid protein (12 to 55 residues) assessed a sreduction in TAR29/cTAR29 duplex formation preincubated for 15 mins followed by TAR29/cTAR29 addition and measured after 15 mins by nucleocapsid annealing mediated electrophoresis assay; design: species or system Human immunodeficiency virus 1
Procedure, shortened: (§2)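 TAR29 and cTAR29 hairpins folded separately (95°C 5 min, slow cooling) in Tris 25 mM, NaCl 30 mM, Mg(ClO4)2 0.2 mM, pH 7.5. NC(12–55, LAI strain; final 8 μM) preincubated with compound (DMSO ≤2%) 15 min at room temperature. Then 1 μM each hairpin added, 15 min at room temperature. Stopped with SDS/EDTA loading buffer; duplex resolved on native 12% PAGE. IC50 from Hill fit, triplicates.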

[2] = tested on: Human immunodeficiency virus 1; assay: as §1; procedure, shortened: as §2
[3] = tested on: Human immunodeficiency virus 1; assay: Binding affinity to HIV-1 nucleocapsid protein (1 to 55 residues) at 5 uM incubated for 30 mins by ESI-MS method
[4] = tested on: Human immunodeficiency virus 1; assay: Binding affinity to HIV-1 nucleocapsid protein (1 to 55 residues) assessed as fractional protein occupancy ratio at 5 uM incubated for 30 mins by ESI-MS method
[5] = Selectivity index, ratio of IC50 for human MT2 cells to IC50 for HIV1 NL4-3 infected in human MT2 cells; assay type: toxicity, cell-based; conditions: uninfected versus infected with HIV1 NL4-3, read-out: Ratio IC50
Procedure, shortened: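 Selectivity index from TD50 in MT-2 cells and IC50 from the BiCycle assay. […] BiCycle IC50: MT-2 cells infected with NL4-3 with compound for 72 h; supernatant then transferred to TZM-bl cells, luciferase read after 48 h.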

[6] = tested on: Human immunodeficiency virus 1; assay: Inhibition of HIV-1 nucleocapsid protein (11 to 55 residues) assessed as reduction in dTAR55/cTAR55AD nucleic acid annealing at 200 uM by Alexa488 dye-based fluorimetric analysis
Procedure, shortened: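 Pseudo-first-order annealing: 10 nM cTAR55 (5'-Alexa488, 3'-Dabcyl) and 100 nM dTAR55, each premixed with 8-fold NC(11–55, MAL strain, Zn-loaded). Buffer was Tris 25 mM, NaCl 30 mM, MgCl2 0.2 mM, pH 7.5, with 1% DMSO. Compound added to the dTAR55/NC mix. Fluorescence read at 480/519 nm, 20°C; rate constant from mono-exponential fit.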

[7] = Selectivity index, ratio of IC50 for human TZM-bl cells to IC50 for HIV1 NL4-3 infected in human TZM-bl cells; assay type: toxicity, cell-based; conditions: uninfected versus infected with HIV1 NL4-3, read-out: Ratio IC50
Procedure, shortened: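 Selectivity index from TD50 in TZM-bl cells and IC50 from the MonoCycle assay. […] MonoCycle IC50: 30,000 TZM-bl cells/well infected with NL4-3 with five-fold dilutions 5 nM–400 μM; luciferase RLU read after two days.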

MT2 = assay: Cytotoxicity against human MT2 cells after 72 hrs by CellTiter-Glo reagent-based assay; conditions: MT2, 72 h
[8] = tested on: Human immunodeficiency virus 1; assay: Antiviral activity against HIV1 NL4-3 infected in human MT2 cells incubated for 72 hrs followed by reinfection in human TZM-bl cells measured after 48 hrs by luciferase reporter gene based bicycle infection assay; assay type: functional, organism-based; conditions: Human immunodeficiency virus 1, NL4-3
Procedure, shortened: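 This is a two-cycle format. MT-2 cells (50,000/well) were infected with NL4-3 alongside five-fold compound dilutions (5 nM–400 μM) and kept 72 h at 37°C, 5% CO2. Supernatant carrying first-round virus then infected TZM-bl cells (30,000/well) for 48 h under the same conditions. Luciferase RLU gave the IC50 with a 95% confidence interval.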

[9] = tested on: Human immunodeficiency virus 1; assay: Antiviral activity against HIV1 NL4-3 infected in human TZM-bl cells measured after 2 days by luciferase reporter gene based monocycle infection assay; assay type: functional, organism-based; conditions: Human immunodeficiency virus 1, NL4-3, TZM-bl, 48 h
Procedure, shortened: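 TZM-bl cells (30,000/well) were infected with an NL4-3 stock in the presence of serial five-fold compound dilutions from 5 nM to 400 μM. Plates were held at 37°C, 5% CO2, for two days. Cells were then lysed and luciferase was read as RLU. IC50 was fitted from per-well RLU with a 95% confidence interval.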

TZM = assay: Cytotoxicity against human TZM-bl cells after 48 hrs by CellTiter-Glo reagent-based assay; assay type: cell-based
Procedure, shortened: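 Viability was measured by CellTiter-Glo ATP luminescence. TZM-bl cells (15,000/well) were incubated 48 h at 37°C, 5% CO2, with serial two-fold compound dilutions from 3.1 to 400 μM. Medium was then replaced by reagent, shaken 10 min, and luminescence read. TD50 was derived from RLU normalised to untreated cells (100% viability), with a 95% confidence interval.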

[10] = Inhibition of HIV-1 nucleocapsid protein (11 to 55 residues) chaperone activity assessed as reduction in nucleocapsid-induced Alexa488-labeled TAR55AD nucleic acid destabilization using Dabcyl as quencher by spectrofluorimetry based nucleic acid destabilization assay; design: species or system Human immunodeficiency virus 1
Procedure, shortened: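 Preformed complex of 100 nM cTAR55 (5'-Alexa488, 3'-Dabcyl) and 1000 nM NC(11–55, MAL strain, Zn-loaded) in Tris 25 mM, NaCl 30 mM, MgCl2 0.2 mM, pH 7.5. Compound titrated in (25–500 μM); emission spectra taken at 480 nm excitation, 20°C. Inhibition calculated relative to cTAR alone and cTAR+NC, corrected for dilution and compound fluorescence. IC50 from Hill dose-response fit, triplicates.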

Question: For O=c1[nH]c2ccc(S(=O)(=O)Nc3ccc(S(=O)(=O)NCC(F)(F)F)cc3)cc2o1, which IC50 [1] is on record?
Answer: Its IC50 is “Not Active”.

Question: With Cc1ccc(NC(=O)CCn2c(=O)[nH]c3cc(S(=O)(=O)N4CCCC4)ccc32)cc1 as the molecule, how does the IC50 [1] read?
Answer: The IC50 was “Not Active”.

Question: With O=c1[nH]c2ccc(S(=O)(=O)O)cc2[nH]1 as the molecule, how does the IC50 [1] read?
Answer: Its IC50 is “Not Active”.

Question: For O=C(O)c1ccc(NS(=O)(=O)c2ccc3[nH]c(=O)[nH]c3c2)cc1O, which IC50 [1] is on record?
Answer: Its IC50 is “Not Active”.

Question: For COc1ccccc1NC(=O)CCNS(=O)(=O)c1ccc2nc(O)oc2c1, which IC50 [1] is on record?
Answer: Its IC50 is “Not Active”.

Question: With Cc1cc(COc2ccc(Cl)cc2C(N)=O)no1 as the molecule, how does the inhibition [2] read?
Answer: The inhibition was “inactive”.

Question: With O=C(O)c1ccc2c(c1)CCN2S(=O)(=O)c1ccc2[nH]c(=O)oc2c1 as the molecule, how does the Activity [3] read?
Answer: Its Activity is “Active”.

Question: And the IC50 ([1]; read-out: IC50)?
Answer: The IC50 was 163 µM.

Question: For O=C(CSc1ccccn1)c1ccc(O)c(O)c1, which inhibition [2] is on record?
Answer: Its inhibition is “inactive”.

Question: With Cc1cc(C)n(CCOC(=O)c2ccc(N3CCNC3=O)cc2)n1 as the molecule, how does the inhibition [2] read?
Answer: Its inhibition is “inactive”.

Question: For CSCCC(NS(=O)(=O)c1ccc2[nH]c(=O)oc2c1)C(=O)O (configuration not stated), which IC50 [1] is on record?
Answer: The IC50 was “Not Active”.

Question: Which inhibition [2] does the source give for O=C(O)C1CCN(c2ncnc3nc[nH]c23)CC1 here?
Answer: The inhibition was “inactive”.

Question: For COc1cccc(CNn2cnnc2S)c1OCc1ccccc1, which inhibition [2] is on record?
Answer: The inhibition was “inactive”.

Question: With CC(=O)c1sc(NS(=O)(=O)c2ccc3[nH]c(=O)[nH]c3c2)nc1C as the molecule, how does the IC50 [1] read?
Answer: The IC50 was “Not Active”.

Question: For O=c1cc(Cc2nnc(S)n2-c2ccc(Cl)cc2)[nH]c(=O)[nH]1, which inhibition [2] is on record?
Answer: The inhibition was “Active”.

Question: Which inhibition [2] does the source give for Cc1nc2c(c(=O)[nH]1)CCN(S(=O)(=O)c1cccc3nsnc13)C2 here?
Answer: Its inhibition is “inactive”.

Question: Which inhibition [2] does the source give for N#Cc1cnc(SCc2cccc(C(N)=O)c2)nc1N here?
Answer: The inhibition was “inactive”.

Question: Which inhibition [2] does the source give for NC(=O)c1ccc(CNC(=O)Cn2ccc(=O)[nH]c2=O)cc1 here?
Answer: Its inhibition is “inactive”.

Question: For O=C1N=NC(=S)N1c1ccc(Cl)c(Cl)c1, which inhibition [2] is on record?
Answer: The inhibition was “Active”.

Question: For Cc1ccc(-c2nn(CCC(=O)O)cc2/C=C2\SC(=N)NC2=O)cc1, which inhibition [2] is on record?
Answer: The inhibition was “inactive”.

Question: With CC(CCc1ccccc1)NC(=O)c1ccc[nH]c1=O (configuration not stated) as the molecule, how does the inhibition [2] read?
Answer: Its inhibition is “inactive”.

Question: For N=C(N)c1ccc(N2CCCCC2)cc1, which inhibition [2] is on record?
Answer: The inhibition was “inactive”.

Question: Which results are given for O=c1[nH]c2ccc(S(=O)(=O)Nc3cc(C(F)(F)F)ccc3Cl)cc2o1?
Answer: Activity [3]: Active; IC50 ([1]; read-out: IC50): 179 µM

Question: Which inhibition [2] does the source give for COc1cccc(-n2c(CCn3cccn3)n[nH]c2=O)c1 here?
Answer: Its inhibition is “inactive”.

Question: For c1ccc(-c2ccnc3[nH]ccc23)c(OCCn2ccnc2)c1, which inhibition [2] is on record?
Answer: Its inhibition is “inactive”.

Question: What does the source list for Cc1ccc(NS(=O)(=O)c2ccc3oc(=O)[nH]c3c2)c(C)c1?
Answer: Ratio [4]: 0.06; Activity [3]: Active

Question: With O=C(CO)N1CCCC(c2[nH]ncc2Cc2ccccc2)C1 (configuration not stated) as the molecule, how does the inhibition [2] read?
Answer: The inhibition was “inactive”.

Question: With Nc1cccc(C(=O)NCCCC(=O)O)c1 as the molecule, how does the inhibition [2] read?
Answer: The inhibition was “inactive”.

Question: For Cc1nc[nH]c1-c1nccn1CCCc1ccccc1, which inhibition [2] is on record?
Answer: Its inhibition is “inactive”.

Question: Which IC50 [1] does the source give for CS(=O)(=O)N1CCc2cc(NS(=O)(=O)c3ccc4[nH]c(=O)oc4c3)ccc21 here?
Answer: Its IC50 is “Not Active”.

Question: For N=C(N)NS(=O)(=O)c1ccc2[nH]c(=O)oc2c1, which IC50 ([1]; read-out: IC50) is on record?
Answer: Its IC50 is 203 µM.

Question: Which IC50 [1] does the source give for O=C(O)CNS(=O)(=O)c1ccc2[nH]c(=O)oc2c1 here?
Answer: The IC50 was “Not Active”.

Question: With COc1ccc(C(C)(C)C)cc1NS(=O)(=O)c1ccc2[nH]c(=O)[nH]c2c1 as the molecule, how does the IC50 [1] read?
Answer: The IC50 was “Not Active”.

Question: For Cc1cc(CCCNc2nnnn2-c2ccccc2)n[nH]1, which inhibition [2] is on record?
Answer: The inhibition was “inactive”.

Question: For O=c1[nH]c2cc(S(=O)(=O)Nc3ccc4[nH]ncc4c3)ccc2o1, which selectivity ratio [5] is on record?
Answer: Its selectivity ratio is 3.8.

Question: What about the Ratio [4] of the same molecule?
Answer: Its Ratio is 0.16.

Question: What about the inhibition [6] of the same molecule?
Answer: Its inhibition is 40%.

Question: What about the Activity [3] of the same molecule?
Answer: The Activity was “Active”.

Question: And the selectivity ratio [7]?
Answer: Its selectivity ratio is 5.1.

Question: What about the IC50 (MT2) of the same molecule?
Answer: Its IC50 is 140 µM.

Question: What about the IC50 [8] of the same molecule?
Answer: The IC50 was 36.4 µM.

Question: And the IC50 [9]?
Answer: The IC50 was 30.6 µM.

Question: What about the IC50 ([1]; read-out: IC50) of the same molecule?
Answer: The IC50 was 20 µM.

Question: And the TD50 (TZM)?
Answer: The TD50 was 155 µM.

Question: And the IC50 [10]?
Answer: The IC50 was 210 µM.

Question: What does the source list for Cc1cc2[nH]c(=O)oc2cc1S(=O)(=O)NN1CCc2c(nc[nH]c2=O)C1?
Answer: Activity [3]: Active; IC50 ([1]; read-out: IC50): 170 µM

Question: For O=C1CN(C(=O)Cc2n[nH]c(=O)c3ccccc23)CCN1, which inhibition [2] is on record?
Answer: Its inhibition is “inactive”.

Question: With COc1ccccc1-c1nccn1CCc1n[nH]c(=O)[nH]1 as the molecule, how does the inhibition [2] read?
Answer: The inhibition was “inactive”.

Question: For O=C(COc1cccc(Cl)c1Cl)N1CCNC1=O, which inhibition [2] is on record?
Answer: The inhibition was “inactive”.

Question: Which inhibition [2] does the source give for COc1ccc(O)c(C(=O)c2cnc3[nH]c(=O)[nH]c(=O)c3c2)c1 here?
Answer: The inhibition was “inactive”.

Question: For NC(=O)c1ccn(COc2ccccc2F)n1, which inhibition [2] is on record?
Answer: The inhibition was “inactive”.

Question: Which inhibition [2] does the source give for COc1ccc2[nH]c(C(N)=O)cc2c1 here?
Answer: The inhibition was “inactive”.

Question: With O=c1[nH]c2ccc(S(=O)(=O)Nc3cc(-c4ccccc4)no3)cc2[nH]1 as the molecule, how does the IC50 [1] read?
Answer: The IC50 was “Not Active”.

Question: For N#Cc1ccc(CSc2nc3[nH]ncc3c(=O)[nH]2)cc1, which inhibition [2] is on record?
Answer: The inhibition was “inactive”.

Question: For O=c1[nH]c2ccc(S(=O)(=O)Nn3cnnc3)cc2o1, which IC50 [1] is on record?
Answer: The IC50 was “Not Active”.

Question: With O=C(CCC1NC(=O)c2ccccc21)Nc1nc[nH]n1 (configuration not stated) as the molecule, how does the inhibition [2] read?
Answer: The inhibition was “inactive”.

Question: For O=C(O)CCC1NC(=O)N(Cc2ccccc2)C1=O (configuration not stated), which inhibition [2] is on record?
Answer: The inhibition was “inactive”.

Question: With Cc1nc(CN(C)S(=O)(=O)c2cc3[nH]c(=O)[nH]c3cc2Br)no1 as the molecule, how does the IC50 [1] read?
Answer: The IC50 was “Not Active”.

Question: With O=C(Cn1[nH]cc2c(=O)ncnc1-2)NC1(c2ccccc2)CCC1 as the molecule, how does the inhibition [2] read?
Answer: The inhibition was “inactive”.
